Reference: ChEMBL document CHEMBL1629494, “New amino acid esters of salicylanilides active against MDR-TB and other microbes” (Eur J Med Chem, 2010)
Converted amounts (≈) assume the structure as drawn.

What was measured:
Format in all cases: functional
[1] = test system: Mycobacterium tuberculosis; assay: Antimycobacterial activity against Mycobacterium tuberculosis H37Rv 331/88 after 14 days by micromethod; details: H37Rv 331/88, 336 h
How it was run: (§1)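 Micromethod in Sula semisynthetic medium, with compounds added as DMSO solutions at 1000, 500, 250, 125, 62, 32, 16, 8, 4, 2, 1, 0.5, 0.25. Inoculum dilutions: H37Rv 10^-3; M. avium 330/88 10^-5; M. kansasii 235/80 10^-4; M. kansasii 6509/96 10^-5. Incubated at 37 °C, read at 14 and 21 days, and at 7 days for M. kansasii. MIC was the lowest concentration inhibiting growth.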

[2] = test system: Mycobacterium tuberculosis; assay: Antimycobacterial activity against Mycobacterium tuberculosis H37Rv 331/88 after 21 days by micromethod; details: H37Rv 331/88, 504 h; how it was run: as §1
[3] = test system: Mycobacterium avium; assay: Antimycobacterial activity against multidrug-resistant Mycobacterium avium 330/88 after 14 days by micromethod; details: 330/88, 336 h; how it was run: as §1
[4] = test system: Mycobacterium avium; assay: Antimycobacterial activity against multidrug-resistant Mycobacterium avium 330/88 after 21 days by micromethod; details: 330/88, 504 h; how it was run: as §1
[5] = test system: Mycobacterium kansasii; assay: Antimycobacterial activity against Mycobacterium kansasii 235/80 after 7 days by micromethod; details: 235/80, 168 h; how it was run: as §1
[6] = test system: Mycobacterium kansasii; assay: Antimycobacterial activity against Mycobacterium kansasii 235/80 after 14 days by micromethod; details: 235/80, 336 h; how it was run: as §1
[7] = test system: Mycobacterium kansasii; assay: Antimycobacterial activity against Mycobacterium kansasii 235/80 after 21 days by micromethod; details: 235/80, 504 h; how it was run: as §1
[8] = test system: Mycobacterium kansasii; assay: Antimycobacterial activity against Mycobacterium kansasii 6509/96 after 7 days by micromethod; details: 6509/96, 168 h; how it was run: as §1
[9] = test system: Mycobacterium kansasii; assay: Antimycobacterial activity against Mycobacterium kansasii 6509/96 after 14 days by micromethod; details: 6509/96, 336 h; how it was run: as §1
[10] = test system: Mycobacterium kansasii; assay: Antimycobacterial activity against Mycobacterium kansasii 6509/96 after 21 days by micromethod; details: 6509/96, 504 h; how it was run: as §1
[11] = test system: Mycobacterium tuberculosis; assay: Antimycobacterial activity against drug-sensitive Mycobacterium tuberculosis
[12] = test system: Mycobacterium avium; assay: Antimycobacterial activity against Mycobacterium avium
[13] = test system: Mycobacterium kansasii; assay: Antimycobacterial activity against Mycobacterium kansasii
[14] = test system: Enterococcus sp.; assay: Antibacterial activity against Enterococcus sp. J14365/08 after 48 hrs by broth microdilution method; details: J14365/08, 48 h
How it was run: (§2)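 Broth microdilution following […], with twofold compound dilutions in Mueller-Hinton bouillon. Incubated 24 and 48 h at 35 °C in the dark in a humid atmosphere. MIC (IC80) was taken as ≥80% growth reduction versus control, read visually and photometrically.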

[15] = test system: Escherichia coli; assay: Antibacterial activity against Escherichia coli CCM 4517 after 24 hrs by broth microdilution method; details: CCM 4517, 24 h; how it was run: as §2
[16] = test system: Escherichia coli; assay: Antibacterial activity against Escherichia coli CCM 4517 after 48 hrs by broth microdilution method; details: CCM 4517, 48 h; how it was run: as §2
[17] = test system: Klebsiella pneumoniae; assay: Antibacterial activity against Klebsiella pneumoniae D11750/08 after 24 hrs by broth microdilution method; details: D11750/08, 24 h; how it was run: as §2
[18] = test system: Klebsiella pneumoniae; assay: Antibacterial activity against Klebsiella pneumoniae D11750/08 after 48 hrs by broth microdilution method; details: D11750/08, 48 h; how it was run: as §2
[19] = test system: Candida albicans; assay: Antifungal activity against Candida albicans ATCC 44859 after 24 hrs by broth microdilution method; details: ATCC 44859, 24 h
[20] = test system: Candida albicans; assay: Antifungal activity against Candida albicans ATCC 44859 after 48 hrs by broth microdilution method; details: ATCC 44859, 48 h
[21] = test system: Candida tropicalis; assay: Antifungal activity against Candida tropicalis 156 after 24 hrs by broth microdilution method; details: Candida tropicalis, 156, 24 h
[22] = test system: Candida tropicalis; assay: Antifungal activity against Candida tropicalis 156 after 48 hrs by broth microdilution method; details: Candida tropicalis, 156, 48 h
[23] = test system: Pichia kudriavzevii; assay: Antifungal activity against Candida krusei E28 after 24 hrs by broth microdilution method; details: E28, 24 h
[24] = test system: Pichia kudriavzevii; assay: Antifungal activity against Candida krusei E28 after 48 hrs by broth microdilution method; details: E28, 48 h
[25] = test system: Nakaseomyces glabratus; assay: Antifungal activity against Candida glabrata 20/I after 24 hrs by broth microdilution method
[26] = test system: Nakaseomyces glabratus; assay: Antifungal activity against Candida glabrata 20/I after 48 hrs by broth microdilution method
[27] = test system: Trichosporon beigelii; assay: Antifungal activity against Trichosporon beigelii 1188 after 24 hrs by broth microdilution method; details: Trichosporon beigelii, 1188, 24 h
[28] = test system: Trichosporon beigelii; assay: Antifungal activity against Trichosporon beigelii 1188 after 48 hrs by broth microdilution method; details: Trichosporon beigelii, 1188, 48 h
[29] = test system: Aspergillus fumigatus; assay: Antifungal activity against Aspergillus fumigatus 231 after 24 hrs by broth microdilution method; details: Aspergillus fumigatus, 231, 24 h
[30] = test system: Aspergillus fumigatus; assay: Antifungal activity against Aspergillus fumigatus 231 after 48 hrs by broth microdilution method; details: Aspergillus fumigatus, 231, 48 h
[31] = test system: Lichtheimia corymbifera; assay: Antifungal activity against Absidia corymbifera 272 after 24 hrs by broth microdilution method; details: Lichtheimia corymbifera, 272, 24 h
[32] = test system: Lichtheimia corymbifera; assay: Antifungal activity against Absidia corymbifera 272 after 48 hrs by broth microdilution method; details: Lichtheimia corymbifera, 272, 48 h
[33] = test system: Trichophyton mentagrophytes; assay: Antifungal activity against Trichophyton mentagrophytes after 24 hrs by broth microdilution method
[34] = test system: Trichophyton mentagrophytes; assay: Antifungal activity against Trichophyton mentagrophytes after 48 hrs by broth microdilution method
[35] = test system: Staphylococcus aureus; assay: Antibacterial activity against Staphylococcus aureus CCM 4516/08 after 24 hrs by broth microdilution method; details: CCM 4516/08, 24 h; how it was run: as §2
[36] = test system: Staphylococcus aureus; assay: Antibacterial activity against Staphylococcus aureus CCM 4516/08 after 48 hrs by broth microdilution method; details: CCM 4516/08, 48 h; how it was run: as §2
[37] = test system: Staphylococcus aureus; assay: Antibacterial activity against methicillin-resistant Staphylococcus aureus H5996/08 after 24 hrs by broth microdilution method; details: H5996/08, 24 h; how it was run: as §2
[38] = test system: Staphylococcus aureus; assay: Antibacterial activity against methicillin-resistant Staphylococcus aureus H5996/08 after 48 hrs by broth microdilution method; details: H5996/08, 48 h; how it was run: as §2
[39] = test system: Staphylococcus epidermidis; assay: Antibacterial activity against Staphylococcus epidermidis H6966/08 after 24 hrs by broth microdilution method; details: H6966/08, 24 h; how it was run: as §2
[40] = test system: Staphylococcus epidermidis; assay: Antibacterial activity against Staphylococcus epidermidis H6966/08 after 48 hrs by broth microdilution method; details: H6966/08, 48 h; how it was run: as §2
[41] = test system: Enterococcus sp.; assay: Antibacterial activity against Enterococcus sp. J14365/08 after 24 hrs by broth microdilution method; details: J14365/08, 24 h; how it was run: as §2

SMILES: Nc1ccc(C(=O)O)c(O)c1 [AMINOSALICYLIC ACID]
- MIC [1]: 62.5 µM (≈ 9.57 µg/mL)
- MIC [2]: 62.5 µM (≈ 9.57 µg/mL)
- MIC [3]: 32 µM (≈ 4.9 µg/mL)
- MIC [4]: 125 µM (≈ 19.1 µg/mL)
- MIC [5]: 125 µM (≈ 19.1 µg/mL)
- MIC [6]: 1000 µM (≈ 153 µg/mL)
- MIC [7]: > 1000 µM
- MIC [8]: 32 µM (≈ 4.9 µg/mL)
- MIC [9]: 125 µM (≈ 19.1 µg/mL)
- MIC [10]: 500 µM (≈ 76.6 µg/mL)

SMILES: NNC(=O)c1ccncc1 [ISONIAZID]
- MIC [1]: 0.5 µM (≈ 0.0686 µg/mL)
- MIC [2]: 0.5 µM (≈ 0.0686 µg/mL)
- MIC [3]: > 250 µM
- MIC [4]: > 250 µM
- MIC [5]: > 250 µM
- MIC [6]: > 250 µM
- MIC [7]: > 250 µM
- MIC [8]: 2 µM (≈ 0.274 µg/mL)
- MIC [9]: 4 µM (≈ 0.549 µg/mL)
- MIC [10]: 4 µM (≈ 0.549 µg/mL)

SMILES: CC(=O)N[C@@H](Cc1ccccc1)C(=O)Oc1ccc(Cl)cc1C(=O)Nc1cccc(Cl)c1
- MIC [11]: 1 µM (≈ 0.471 µg/mL)
- MIC [12]: 1 µM (≈ 0.471 µg/mL)
- MIC [13]: 1 µM (≈ 0.471 µg/mL)
- MIC [1]: 2 µM (≈ 0.943 µg/mL)
- MIC [2]: 4 µM (≈ 1.89 µg/mL)
- MIC [3]: 8 µM (≈ 3.77 µg/mL)
- MIC [4]: 32 µM (≈ 15.1 µg/mL)
- MIC [5]: 8 µM (≈ 3.77 µg/mL)
- MIC [6]: 8 µM (≈ 3.77 µg/mL)
- MIC [7]: 8 µM (≈ 3.77 µg/mL)
- MIC [8]: 2 µM (≈ 0.943 µg/mL)
- MIC [9]: 8 µM (≈ 3.77 µg/mL)
- MIC [10]: 8 µM (≈ 3.77 µg/mL)

SMILES: CC(=O)N[C@@H](Cc1ccccc1)C(=O)Oc1cc(Cl)ccc1C(=O)Nc1cccc(Cl)c1
- MIC [14]: > 125 µM
- MIC [15]: > 125 µM
- MIC [16]: > 125 µM
- MIC [17]: > 125 µM
- MIC [18]: > 125 µM
- MIC [19]: > 125 µM
- MIC [20]: > 125 µM
- MIC [21]: > 125 µM
- MIC [22]: > 125 µM
- MIC [23]: > 125 µM
- MIC [24]: > 125 µM
- MIC [25]: > 125 µM
- MIC [26]: > 125 µM
- MIC [27]: 125 µM (≈ 58.9 µg/mL)
- MIC [28]: > 125 µM
- MIC [29]: > 125 µM
- MIC [30]: > 125 µM
- MIC [31]: 62.5 µM (≈ 29.5 µg/mL)
- MIC [32]: > 125 µM
- MIC [33]: 62.5 µM (≈ 29.5 µg/mL)
- MIC [34]: > 125 µM
- MIC [11]: 1 µM (≈ 0.471 µg/mL)
- MIC [12]: 1 µM (≈ 0.471 µg/mL)
- MIC [13]: 1 µM (≈ 0.471 µg/mL)
- MIC [1]: 2 µM (≈ 0.943 µg/mL)
- MIC [2]: 4 µM (≈ 1.89 µg/mL)
- MIC [3]: 4 µM (≈ 1.89 µg/mL)
- MIC [4]: 8 µM (≈ 3.77 µg/mL)
- MIC [5]: 4 µM (≈ 1.89 µg/mL)
- MIC [6]: 4 µM (≈ 1.89 µg/mL)
- MIC [7]: 8 µM (≈ 3.77 µg/mL)
- MIC [8]: 2 µM (≈ 0.943 µg/mL)
- MIC [9]: 4 µM (≈ 1.89 µg/mL)
- MIC [10]: 8 µM (≈ 3.77 µg/mL)
- MIC [35]: 31.2 µM (≈ 14.7 µg/mL)
- MIC [36]: 125 µM (≈ 58.9 µg/mL)
- MIC [37]: 125 µM (≈ 58.9 µg/mL)
- MIC [38]: 125 µM (≈ 58.9 µg/mL)
- MIC [39]: 62.5 µM (≈ 29.5 µg/mL)
- MIC [40]: 125 µM (≈ 58.9 µg/mL)
- MIC [41]: 125 µM (≈ 58.9 µg/mL)
